{
  "source": "ChEMBL document CHEMBL4265873",
  "about": "“Design and discovery of silybin analogues as antiproliferative compounds using a ring disjunctive - Based, natural product lead optimization approach” (Eur J Med Chem, 2017)",
  "key": {"2008 [1]": {"tested_on": "2008", "test": "Induction of cell cycle arrest in human OV2008 cells assessed as cell accumulation at subG1 phase at 4 uM incubated for 12 hrs by propidium iodide staining based flow cytometry (reference value: 11.3%)", "assay_type": "functional", "method_in_brief": "(§1)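 OV2008 cells were plated at 1x10^6 cells/well and incubated with 0, 2 or 4 µM for 12 h. Cells were trypsinised, washed and resuspended in ice-cold PBS, then stained with propidium iodide for at least 15 min. Phase distribution was measured by flow cytometry. Means ± SD of three independent experiments in triplicate.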"}, "OV2008 (Homo sapiens)": {"tested_on": "OV2008 (Homo sapiens)", "test": "Induction of cell cycle arrest in human OV2008 cells assessed as increase in cell accumulation at subG1 phase at 2 to 4 uM incubated for 12 hrs by propidium iodide staining based flow cytometry"}, "A2780 [2]": {"tested_on": "A2780", "test": "Induction of apoptosis in human A2780 cells assessed as apoptosis cells level at 2 uM incubated for 12 hrs by Alexa Fluor 488 annexin V and mito-tracker red CMXRos dye staining based flow cytometry (reference value: 0.0%)", "assay_type": "functional", "method_in_brief": "(§2)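 Cells in complete medium were treated with 0, 2 or 4 µM for 12 h, then trypsinised. They were stained with MitoTracker Red (4 µL of 10 µM working solution per 1 mL of cells) for 30 min at 37 °C under 5% CO2. Cells were then resuspended in annexin-binding buffer with Alexa Fluor 488 annexin V for 15 min. Flow cytometry emission read at 530 and 585 nm. Two independent experiments, each in triplicate.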"}, "2008 [3]": {"tested_on": "2008", "test": "Induction of cell cycle arrest in human OV2008 cells assessed as cell accumulation at S phase at 4 uM incubated for 12 hrs by propidium iodide staining based flow cytometry (reference value: 5.2%)", "assay_type": "functional", "method_in_brief": "as §1"}, "2008 [4]": {"tested_on": "2008", "test": "Induction of cell cycle arrest in human OV2008 cells assessed as cell accumulation at G2 phase at 4 uM incubated for 12 hrs by propidium iodide staining based flow cytometry (reference value: 2.5%)", "assay_type": "functional", "method_in_brief": "as §1"}, "Homo sapiens [5]": {"species_on_record": "Homo sapiens", "test": "Inhibition of tubulin alpha in human OV2008 cells assessed as induction of disturbance in cellular microtubule shape and integrity by measuring loss in microtubule long spindle shape at 2 to 4 uM after overnight incubation by immunofluorescence analysis", "assay_type": "cell-based"}, "[6]": {"test": "Selectivity index, ratio of IC50 for cytotoxicity in CHO cells incubated for 68 hrs by MTT assay to IC50 for cytotoxicity in human A2780 cells incubated for 68 hrs by MTT assay", "assay_type": "toxicity, cell-based", "details": "Chinese hamster (CHO cells), CHO cells versus A2780 cells, read-out: Ratio IC50"}, "2008 [7]": {"tested_on": "2008", "test": "Induction of cell cycle arrest in human OV2008 cells assessed as cell accumulation at G1 phase at 2 uM incubated for 12 hrs by propidium iodide staining based flow cytometry (reference value: 79.1%)", "assay_type": "functional", "method_in_brief": "as §1"}, "A2780 [8]": {"tested_on": "A2780", "test": "Induction of apoptosis in human A2780 cells assessed as apoptosis cells level at 4 uM incubated for 12 hrs by Alexa Fluor 488 annexin V and mito-tracker red CMXRos dye staining based flow cytometry (reference value: 0.0%)", "assay_type": "functional", "method_in_brief": "as §2"}, "Homo sapiens [9]": {"species_on_record": "Homo sapiens", "test": "Inhibition of tubulin alpha in human OV2008 cells assessed as induction of disturbance in cellular microtubule shape and integrity by measuring cell shrinkage and rounding at 2 to 4 uM after overnight incubation by immunofluorescence analysis", "assay_type": "cell-based"}, "PANC-1": {"tested_on": "PANC-1", "test": "Cytotoxicity in human PANC1 cells assessed as reduction in cell viability incubated for 68 hrs by MTT assay", "assay_type": "functional, cell-based", "details": "PANC-1, 68 h", "method_in_brief": "(§3)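 Cells were trypsinised and seeded at 5x10^3 cells/well. Compound was added at 0, 0.1, 0.3, 1, 3, 10, 30 and 100 µM for 68 h. MTT (4 mg/mL solution) was then added for 4 h, and the formazan was dissolved in DMSO. Absorbance read at 570 nm. IC50 was derived from % survival across the eight concentrations. Mean ± SD of three independent experiments, each in triplicate.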"}, "A2780 [10]": {"tested_on": "A2780", "test": "Potency index, ratio of IC50 for silybin to IC50 for test compound for cytotoxicity in human A2780 cells assessed as reduction in cell viability incubated for 68 hrs by MTT assay", "assay_type": "functional"}, "2008 [11]": {"tested_on": "2008", "test": "Induction of cell cycle arrest in human OV2008 cells assessed as cell accumulation at G2 phase at 2 uM incubated for 12 hrs by propidium iodide staining based flow cytometry (reference value: 2.5%)", "assay_type": "functional", "method_in_brief": "as §1"}, "2008 [12]": {"tested_on": "2008", "test": "Induction of morphological changes in human OV2008 cells at 1 to 4 uM incubated for 68 hrs", "assay_type": "functional, cell-based", "method_in_brief": "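OV2008 and A2780 cells, with CHO alongside, were exposed to 0, 1, 2 or 4 µM for 68 h. Each triplicate treatment was photographed at 20X under an inverted microscope to assess morphology.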"}, "[13]": {"test": "Selectivity index, ratio of IC50 for cytotoxicity in human CRL1459 cells incubated for 68 hrs by MTT assay to IC50 for cytotoxicity in human OV2008 cells incubated for 68 hrs by MTT assay", "assay_type": "toxicity, cell-based", "details": "CRL1459 cells versus OV2008 cells, read-out: Ratio IC50"}, "BT-20": {"tested_on": "BT-20", "test": "Cytotoxicity in human BT20 cells assessed as reduction in cell viability incubated for 68 hrs by MTT assay", "assay_type": "functional, cell-based", "details": "BT-20, 68 h", "method_in_brief": "as §3"}},
  "note": "Calls of active or inactive are those of the source. The rule behind the calls is not given here.",
  "data": [
    {"smiles": "O=C(/C=C/c1cccc(OCc2ccccc2)c1)c1ccc(O)cc1", "values": [
      {"measurement": "Activity", "setting": "2008 [1]", "value": 33.9, "unit": "%"},
      {"measurement": "Activity", "setting": "OV2008 (Homo sapiens)", "value": "Dose-dependent effect"},
      {"measurement": "Activity", "setting": "A2780 [2]", "value": 37.3, "unit": "%"},
      {"measurement": "Activity", "setting": "2008 [3]", "value": 5.2, "unit": "%"},
      {"measurement": "Activity", "setting": "2008 [4]", "value": 1.9, "unit": "%"},
      {"measurement": "inhibition", "setting": "Homo sapiens [5]", "value": "Active"},
      {"measurement": "selectivity ratio at 68 h", "setting": "[6]", "value": "6 to 30"},
      {"measurement": "Activity", "setting": "2008 [7]", "value": 58.4, "unit": "%"},
      {"measurement": "Activity", "setting": "A2780 [8]", "value": 38, "unit": "%"},
      {"measurement": "inhibition", "setting": "Homo sapiens [9]", "value": "Active"},
      {"measurement": "IC50", "setting": "PANC-1", "value": 2.6, "unit": "µM"},
      {"measurement": "Ratio IC50", "setting": "A2780 [10]", "value": "30 - 200"},
      {"measurement": "Activity", "setting": "2008 [11]", "value": 2.7, "unit": "%"},
      {"measurement": "Activity", "setting": "2008 [12]", "value": "Active"},
      {"measurement": "selectivity ratio at 68 h", "setting": "[13]", "value": "6 to 30"},
      {"measurement": "IC50", "setting": "BT-20", "value": 5.1, "unit": "µM"}
    ]}
  ]
}
